The values that follow come from ChEMBL document CHEMBL1121738, “Mesoionic purinone analogues as inhibitors of cyclic-AMP phosphodiesterase: a comparison of several ring systems” (J Med Chem, 1981).

The species named for test [1] is Bos taurus. The test is described as follows: Relative potency of compound to that of theophylline against phosphodiesterase from bovine heart. In short, it runs like this:
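Klee-method assay of commercial bovine heart phosphodiesterase with 1 μM cyclic-AMP; some inhibitors were dissolved in 95% ethanol (2.5% final). I50 came from V0/V versus concentration plots (V0/V = 2), using five concentrations and at least three repeats. Each value is expressed relative to the I50 of a theophylline control (= 1.0) run with or without ethanol to match.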

A short description of test [2]: Inhibitory activity against phosphodiesterase using 1 uM cyclic-AMP as substrate in bovine heart. Also on record: species or system Bos taurus. The following applies: read-out: I50. In a few lines: (§1)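 Commercial bovine heart phosphodiesterase assayed by the Klee method with 1 μM cyclic-AMP substrate. Poorly soluble inhibitors were predissolved in 95% ethanol, giving 2.5% ethanol final. I50 was taken from a plot of V0/V against inhibitor concentration as the concentration where V0/V = 2. Five concentrations spanning 25–75% inhibition were used, and each I50 was repeated at least three times; ± standard error.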

For test [3], the species on record is Bos taurus. The test is described as follows: Inhibition of bovine heart phosphodiesterase at 3000 uM using 1 uM cyclic-AMP. In short, it runs like this: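 Commercial bovine heart cyclic-AMP phosphodiesterase assayed by the Klee method with 1 μM cyclic-AMP substrate. Poorly soluble compounds were dissolved in 95% ethanol (2.5% final) before dilution with buffer. Activity is read as percent inhibition at a single inhibitor concentration.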

Test [4] is filed under the species Bos taurus. The test can be described thus: Inhibition of bovine heart phosphodiesterase using 1 uM cyclic-AMP. In a few lines: as §1
The species entered for test [5] is Bos taurus. The test can be described thus: Inhibition of bovine heart phosphodiesterase at 1000 uM using 1 uM cyclic-AMP. In short, it runs like this: (§2)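 Percent inhibition of commercial bovine heart phosphodiesterase at the single stated inhibitor concentration, measured by the Klee method with 1 μM cyclic-AMP substrate. Some compounds were dissolved in 95% ethanol, giving 2.5% final ethanol, before dilution with buffer.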

Test [6] is described as follows: Inhibition of bovine heart phosphodiesterase using 1 uM cyclic-AMP with ethanol. The arrangement: species or system Bos taurus. As to conditions: read-out: I50. In a few lines:
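Commercial bovine heart PDE, assayed by the Klee method with 1 μM cyclic-AMP substrate. Inhibitors were dissolved in 95% ethanol and diluted with buffer to 2.5% ethanol final. V0/V was plotted against inhibitor concentration, and I50 was taken where V0/V = 2. Five inhibitor concentrations spanning 25-75% inhibition were used, each I50 was run at least three times, and values are expressed relative to an ethanol-containing theophylline control (= 1.0) ± standard error.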

For test [7], the species on record is Bos taurus. The test is described as follows: Inhibition of bovine heart phosphodiesterase at 1500 uM using 1 uM cyclic-AMP. In a few lines: as §2
Test [8] is filed under the species Bos taurus. The test can be described thus: Inhibition of bovine heart phosphodiesterase at 2000 uM using 1 uM cyclic-AMP. In short, it runs like this: as §2
Test [9] can be described thus: Inhibition of bovine heart phosphodiesterase using 1 uM cyclic-AMP (Insoluble). The arrangement: species or system Bos taurus. In short, it runs like this:
as §1

A value given as a limit tells only on which side of the number the result lay.

`CC[N+]1=C2SC=CN2C(=O)C(Cc2ccccc2)C1=O` (centres undefined): in test [1], the Relative potency was found to be 2.5. In addition, the IC50 in [2] came out at 168 µM.
One may read the inhibition as how much of the control response was suppressed. `CCC1C(=O)N2C=CN(C)C2=[N+](CC)C1=O` (centres undefined) returned an inhibition in [3] of under 30%.
For the compound `CCC1C(=O)N2CCSC2=[N+](CC)C1=O` (centres undefined), in [4], the inhibition turned out to be 38%.
Compound `O=C1CC(=O)[N+](c2ccccc2)=C2SC=CN12` had an inhibition in test [5] of under 40%.
In test [1], `CC[N+]1=C2SC=CN2C(=O)CC1=O` registered a Relative potency of 0.3. In addition, the IC50 in [2] was determined as 988 µM.
For `CCC1C(=O)N2C=CSC2=[N+](Cc2ccccc2)C1=O` (centres undefined) the same measures were 0.9 and 430 µM.
For `CCC1C(=O)N2C=CSC2=[N+](Cc2cc(OC)cc(OC)c2)C1=O` (centres undefined) the same measures were 1.3 and 323 µM.
For `CCC1C(=O)N2C=CSC2=[N+](Cc2ccc3c(c2)OCO3)C1=O` (centres undefined) the same measures were 1.6 and 261 µM.
Turning to `CC[N+]1=C2SC=NN2C(=O)CC1=O`, the Relative potency in [1] was 0.5. Besides, the IC50 in test [2] amounted to 774 µM.
For `C[N+]1=C2SC=NN2C(=O)CC1=O` the same measures were 0.4 and 1100 µM.
Compound `C[N+]1=C2SC=CN2C(=O)CC1=O` gave an inhibition in [5] of under 40%.
On to `O=C1CC(=O)[N+](CC2CC2)=C2SCCN12`, for which the Relative potency in [1] was 0.1. Further, the IC50 in test [2] amounted to 2050 µM.
As for `CCC1C(=O)N2C=CSC2=[N+](Cc2ccc(-c3ccccc3)cc2)C1=O` (centres undefined), the Relative potency in [1] came to 31.7. Also, the IC50 in test [2] was 13 µM.
Taken in the same sequence, the figures for `CCC1C(=O)N2C=CSC2=[N+](CC2CC2)C1=O` (centres undefined) were 0.7 and 396 µM.
Compound `O=C1CC(=O)[n+]2ccsc2N1Cc1cccc(Cl)c1` displayed a Relative potency in test [1] of 1.3. In test [2], the IC50 stood at 308 µM.
For the compound `Cn1c(=O)c2nc[nH]c2n(C)c1=O` [THEOPHYLLINE], the IC50 in test [2] is 286 µM; in [6], 412 µM.
Regarding `Cn1c(=O)c2[nH]cnc2n(C)c1=O`, the Relative potency in [1] was determined as 1.
`CCC1C(=O)N2C=CC=NC2=[N+](C)C1=O` (centres undefined) yielded a Relative potency in test [1] of 0.2. In addition, the IC50 in [2] is 1670 µM.
Consider `CCC1C(=O)N2CCSC2=[N+](CC(C)C)C1=O` (centres undefined), for which the inhibition in test [7] is 39%.
In [1], `CC[N+]1=C2SC=CN2C(=O)C(C)C1=O` (centres undefined) displayed a Relative potency of 0.3. Besides, the IC50 in test [2] was 951 µM.
For `CCC1C(=O)N2N=CN(C)C2=[N+](C)C1=O` (centres undefined), the inhibition in [8] is under 30%.
`CCC1C(=O)N2C=CSC2=[N+](CC(C)C)C1=O` (centres undefined) registered a Relative potency in test [1] of 0.6. Also, in [2], the IC50 was found to be 498 µM.
`CCC1C(=O)N=C2N=CC=CN2C1=O` (centres undefined) yielded an inhibition in test [8] of 22%.
In test [1], `CC1C(=O)N2CCSC2=[N+](CC2CC2)C1=O` (centres undefined) registered a Relative potency of 0.2. Besides, the IC50 in [2] was found to be 1260 µM.
Taken in the same sequence, the figures for `CC[N+]1=C2SC=NN2C(=O)C(C)C1=O` (centres undefined) were 0.4 and 1160 µM.
For the compound `CCC1C(=O)N2N=CSC2=[N+](CC)C1=O` (centres undefined), in test [1], the Relative potency stood at 0.7. Further, in test [2], the IC50 stood at 555 µM.
For `CC1C(=O)N2C=CSC2=[N+](CC2CC2)C1=O` (centres undefined) the same measures were 0.9 and 319 µM.
Taken in the same sequence, the figures for `CCC1C(=O)N2C=CSC2=[N+](Cc2cccc(Cl)c2)C1=O` (centres undefined) were 2 and 208 µM.
With `CC[N+]1=C2SC=NN2C(=O)C(Cc2ccccc2)C1=O` (centres undefined), the Relative potency in [1] came to 7.9. In [2], the IC50 stood at 52 µM.
As to `CC1C(=O)N(C)C2SC=CN2C1=O` (centres undefined), the inhibition in test [5] is under 40%.
With `CC[N+]1=C2N(C)C=CN2C(=O)C(C)C1=O` (centres undefined), the inhibition in test [3] was under 30%.
In turn, `CCC1C(=O)N2C=CSC2=[N+](Cc2ccc(Cl)cc2)C1=O` (centres undefined) showed a Relative potency in test [1] of 2.2. In [2], the IC50 came to 191 µM.
Turning to `CCC1C(=O)N2C=CSC2=[N+](c2ccccc2)C1=O` (centres undefined), in test [5], the inhibition was under 40%.
`CCC1C(=O)N2C=CSC2=[N+](Cc2ccccc2Cl)C1=O` (centres undefined) came in with a Relative potency in test [1] of 1.4. In addition, the IC50 in test [2] worked out at 305 µM.
For `CCC1C(=O)N2C=Cc3ccccc3C2=[N+](CC)C1=O` (centres undefined) the same measures were 3.2 and 127 µM.
As to `CCC1C(=O)N(C)C2SC=CN2C1=O` (centres undefined), the inhibition in test [5] is under 40%.
As to `CN1C=NN2C(=O)CC(=O)[N+](C)=C12`, the inhibition in test [8] is under 30%.
In the case of `CCC1C(=O)N=C2SC=NN2C1=O` (centres undefined), the I50 result in test [9] is given as “Insoluble”.
As to `CC1C(=O)N2C=CSC2=[N+](c2ccccc2)C1=O` (centres undefined), the inhibition in [5] was under 40%.
Turning to `CC1C(=O)N2N=CN(C)C2=[N+](C)C1=O` (centres undefined), the inhibition in [8] was under 30%.
On to `CCC1C(=O)N=C2SC=CN2C1=O` (centres undefined), for which the I50 entry in [9] was “Insoluble”.
For `CCC1C(=O)N2CCSC2=[N+](CC2CC2)C1=O` (centres undefined), the Relative potency in test [1] was found to be 0.2. In test [2], the IC50 came to 1390 µM.
The compound `O=C1CC(=O)[N+](CC2CC2)=C2SC=CN12` returned a Relative potency in test [1] of 0.6. Further, the IC50 in [2] worked out at 495 µM.
Taken in the same sequence, the figures for `CCC1C(=O)N(CC)c2scc[n+]2C1=O` (centres undefined) were 0.3 and 858 µM.
Taken in the same sequence, the figures for `COc1ccc(C[N+]2=C3SC=CN3C(=O)C(C)C2=O)cc1` (centres undefined) were 0.7 and 532 µM.
`CCCC1C(=O)N2N=CN(C)C2=[N+](C)C1=O` (centres undefined): the Relative potency in test [1] was found to be 0.2. The IC50 in test [2] worked out at 1710 µM.
As to `CCC1C(=O)N2C=CC=CC2=[N+](CC2CCCCC2)C1=O` (centres undefined), in test [1], the Relative potency was determined as 2. Moreover, the IC50 in [2] came out at 210 µM.
In the case of `CC1C(=O)N2N=CSC2=[N+](Cc2ccccc2)C1=O` (centres undefined), in test [1], the Relative potency is 2.2. The IC50 in test [2] came to 191 µM.
